Experimental data: ChEMBL document CHEMBL5058577, “EUbOPEN Chemogenomics Library 2 (Multiplex)” (2022)

Tested on: HEK-293T
Experiment: Multiplex assay against HEK293T
Format: toxicity, cell-based
Conditions: human
Procedure, shortened: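 Phenotypes for tubulin, mitochondrial mass and membrane permeability are expressed as per cents of healthy-nucleus cells. Cells were stained live at seeding with Hoechst33342, BioTracker Green Microtubule Cytoskeleton Dye, MitoTracker Red and Annexin V Alexa Fluor 680, then imaged after compound addition on a CQ1 microscope at 37°C and 5% CO2. Machine-learning gating in CellPathfinder separated Hoechst high-intensity objects from normal cells, divided normal cells by nuclear state (healthy, pyknosed, fragmented) and divided pyknosed cells into mitotic or apoptotic.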

[1] = 12 h, 1 µM, compound concentration 1 uM, replicate 1
[2] = 12 h, 1 µM, compound concentration 1 uM, replicate 2
[3] = 12 h, 10 µM, compound concentration 10 uM, replicate 1
[4] = 12 h, 10 µM, compound concentration 10 uM, replicate 2
[5] = 24 h, 1 µM, compound concentration 1 uM, replicate 1
[6] = 24 h, 1 µM, compound concentration 1 uM, replicate 2
[7] = 24 h, 10 µM, compound concentration 10 uM, replicate 1
[8] = 24 h, 10 µM, compound concentration 10 uM, replicate 2
[9] = 48 h, 1 µM, compound concentration 1 uM, replicate 1
[10] = 48 h, 1 µM, compound concentration 1 uM, replicate 2
[11] = 48 h, 10 µM, compound concentration 10 uM, replicate 1
[12] = 48 h, 10 µM, compound concentration 10 uM, replicate 2

Compound: Cc1c(Cc2ccc3ccccc3n2)c2cc(F)ccc2n1CC(=O)O [TIMAPIPRANT]
- Population Apoptotic (%) [1]: 42%
- Population Fragmented Nuclei (%) [1]: 7%
- Population Healthy Nuclei (%) [1]: 80%
- Population Hoechst High Intensity Objects (%) [1]: 10%
- Population Membrane Permeable-Phenotype (%) [1]: 0%
- Population Mitochondria Different-Phenotype (%) [1]: 36%
- Population Mitotic Cells (%) [1]: 57%
- Population Normal (%) [1]: 89%
- Population Pyknosed Nuclei (%) [1]: 11%
- Population Tubulin-Different-Phenotype (%) [1]: 20%
- Total Cell Count [1]: 394
- Population Fragmented Nuclei (%) [2]: 6%
- Population Hoechst High Intensity Objects (%) [2]: 7%
- Population Mitochondria Different-Phenotype (%) [2]: 55%
- Population Normal (%) [2]: 92%
- Population Pyknosed Nuclei (%) [2]: 12%
- Population Tubulin-Different-Phenotype (%) [2]: 16%
- Total Cell Count [2]: 280
- Population Apoptotic (%) [3]: 32%
- Population Fragmented Nuclei (%) [3]: 7%
- Population Healthy Nuclei (%) [3]: 78%
- Population Hoechst High Intensity Objects (%) [3]: 6%
- Population Membrane Permeable-Phenotype (%) [3]: 0%
- Population Mitochondria Different-Phenotype (%) [3]: 55%
- Population Mitotic Cells (%) [3]: 67%
- Population Normal (%) [3]: 93%
- Population Pyknosed Nuclei (%) [3]: 14%
- Population Tubulin-Different-Phenotype (%) [3]: 38%
- Total Cell Count [3]: 434
- Population Apoptotic (%) [4]: 33%
- Population Fragmented Nuclei (%) [4]: 6%
- Population Hoechst High Intensity Objects (%) [4]: 5%
- Population Mitochondria Different-Phenotype (%) [4]: 63%
- Population Mitotic Cells (%) [4]: 66%
- Population Normal (%) [4]: 94%
- Population Pyknosed Nuclei (%) [4]: 15%
- Population Tubulin-Different-Phenotype (%) [4]: 28%
- Total Cell Count [4]: 354
- Population Apoptotic (%) [5]: 31%
- Population Fragmented Nuclei (%) [5]: 10%
- Population Healthy Nuclei (%) [5]: 81%
- Population Hoechst High Intensity Objects (%) [5]: 4%
- Population Membrane Permeable-Phenotype (%) [5]: 1%
- Population Mitochondria Different-Phenotype (%) [5]: 20%
- Population Mitotic Cells (%) [5]: 68%
- Population Normal (%) [5]: 95%
- Population Pyknosed Nuclei (%) [5]: 8%
- Population Tubulin-Different-Phenotype (%) [5]: 15%
- Total Cell Count [5]: 516
- Population Apoptotic (%) [6]: 53%
- Population Fragmented Nuclei (%) [6]: 7%
- Population Healthy Nuclei (%) [6]: 83%
- Population Hoechst High Intensity Objects (%) [6]: 5%
- Population Membrane Permeable-Phenotype (%) [6]: 0%
- Population Mitochondria Different-Phenotype (%) [6]: 38%
- Population Mitotic Cells (%) [6]: 46%
- Population Normal (%) [6]: 94%
- Total Cell Count [6]: 381
- Population Apoptotic (%) [7]: 32%
- Population Fragmented Nuclei (%) [7]: 7%
- Population Healthy Nuclei (%) [7]: 78%
- Population Hoechst High Intensity Objects (%) [7]: 4%
- Population Membrane Permeable-Phenotype (%) [7]: 0%
- Population Mitochondria Different-Phenotype (%) [7]: 31%
- Population Mitotic Cells (%) [7]: 67%
- Population Normal (%) [7]: 95%
- Population Pyknosed Nuclei (%) [7]: 13%
- Population Tubulin-Different-Phenotype (%) [7]: 28%
- Total Cell Count [7]: 560
- Population Apoptotic (%) [8]: 37%
- Population Fragmented Nuclei (%) [8]: 12%
- Population Healthy Nuclei (%) [8]: 77%
- Population Hoechst High Intensity Objects (%) [8]: 5%
- Population Mitochondria Different-Phenotype (%) [8]: 44%
- Population Mitotic Cells (%) [8]: 62%
- Population Normal (%) [8]: 94%
- Population Pyknosed Nuclei (%) [8]: 10%
- Population Tubulin-Different-Phenotype (%) [8]: 20%
- Total Cell Count [8]: 475
- Population Apoptotic (%) [9]: 26%
- Population Fragmented Nuclei (%) [9]: 13%
- Population Healthy Nuclei (%) [9]: 78%
- Population Hoechst High Intensity Objects (%) [9]: 2%
- Population Membrane Permeable-Phenotype (%) [9]: 1%
- Population Mitochondria Different-Phenotype (%) [9]: 9%
- Population Mitotic Cells (%) [9]: 73%
- Population Normal (%) [9]: 97%
- Population Pyknosed Nuclei (%) [9]: 8%
- Population Tubulin-Different-Phenotype (%) [9]: 6%
- Total Cell Count [9]: 799
- Population Apoptotic (%) [10]: 17%
- Population Fragmented Nuclei (%) [10]: 15%
- Population Healthy Nuclei (%) [10]: 76%
- Population Hoechst High Intensity Objects (%) [10]: 3%
- Population Membrane Permeable-Phenotype (%) [10]: 0%
- Population Mitochondria Different-Phenotype (%) [10]: 25%
- Population Mitotic Cells (%) [10]: 82%
- Population Normal (%) [10]: 96%
- Population Tubulin-Different-Phenotype (%) [10]: 12%
- Total Cell Count [10]: 566
- Population Apoptotic (%) [11]: 33%
- Population Fragmented Nuclei (%) [11]: 10%
- Population Healthy Nuclei (%) [11]: 79%
- Population Hoechst High Intensity Objects (%) [11]: 4%
- Population Membrane Permeable-Phenotype (%) [11]: 1%
- Population Mitochondria Different-Phenotype (%) [11]: 24%
- Population Mitotic Cells (%) [11]: 66%
- Population Normal (%) [11]: 95%
- Population Pyknosed Nuclei (%) [11]: 9%
- Population Tubulin-Different-Phenotype (%) [11]: 17%
- Total Cell Count [11]: 752
- Population Apoptotic (%) [12]: 36%
- Population Fragmented Nuclei (%) [12]: 14%
- Population Healthy Nuclei (%) [12]: 78%
- Population Membrane Permeable-Phenotype (%) [12]: 0%
- Population Mitochondria Different-Phenotype (%) [12]: 33%
- Population Mitotic Cells (%) [12]: 63%
- Population Pyknosed Nuclei (%) [12]: 6%
- Population Tubulin-Different-Phenotype (%) [12]: 16%
- Total Cell Count [12]: 630

Compound: O=C(NCCNCC(O)COc1ccc(O)cc1)N1CCOCC1.O=C(NCCNCC(O)COc1ccc(O)cc1)N1CCOCC1.O=C(O)/C=C/C(=O)O (stereo unspecified) [XAMOTEROL FUMARATE]
- Population Apoptotic (%) [1]: 39%
- Population Fragmented Nuclei (%) [1]: 5%
- Population Healthy Nuclei (%) [1]: 79%
- Population Hoechst High Intensity Objects (%) [1]: 4%
- Population Membrane Permeable-Phenotype (%) [1]: 0%
- Population Mitochondria Different-Phenotype (%) [1]: 39%
- Population Mitotic Cells (%) [1]: 60%
- Population Normal (%) [1]: 95%
- Population Pyknosed Nuclei (%) [1]: 14%
- Population Tubulin-Different-Phenotype (%) [1]: 26%
- Total Cell Count [1]: 339
- Population Apoptotic (%) [2]: 60%
- Population Healthy Nuclei (%) [2]: 76%
- Population Hoechst High Intensity Objects (%) [2]: 14%
- Population Mitochondria Different-Phenotype (%) [2]: 57%
- Population Mitotic Cells (%) [2]: 39%
- Population Normal (%) [2]: 85%
- Population Pyknosed Nuclei (%) [2]: 17%
- Population Tubulin-Different-Phenotype (%) [2]: 21%
- Total Cell Count [2]: 271
- Population Apoptotic (%) [3]: 35%
- Population Fragmented Nuclei (%) [3]: 7%
- Population Healthy Nuclei (%) [3]: 83%
- Population Hoechst High Intensity Objects (%) [3]: 6%
- Population Membrane Permeable-Phenotype (%) [3]: 0%
- Population Mitochondria Different-Phenotype (%) [3]: 39%
- Population Mitotic Cells (%) [3]: 65%
- Population Normal (%) [3]: 93%
- Population Pyknosed Nuclei (%) [3]: 8%
- Population Tubulin-Different-Phenotype (%) [3]: 19%
- Total Cell Count [3]: 499
- Population Apoptotic (%) [4]: 29%
- Population Fragmented Nuclei (%) [4]: 4%
- Population Healthy Nuclei (%) [4]: 86%
- Population Hoechst High Intensity Objects (%) [4]: 5%
- Population Mitochondria Different-Phenotype (%) [4]: 62%
- Population Mitotic Cells (%) [4]: 70%
- Population Normal (%) [4]: 94%
- Population Pyknosed Nuclei (%) [4]: 9%
- Population Tubulin-Different-Phenotype (%) [4]: 23%
- Total Cell Count [4]: 406
- Population Apoptotic (%) [5]: 26%
- Population Fragmented Nuclei (%) [5]: 8%
- Population Healthy Nuclei (%) [5]: 78%
- Population Hoechst High Intensity Objects (%) [5]: 6%
- Population Membrane Permeable-Phenotype (%) [5]: 0%
- Population Mitochondria Different-Phenotype (%) [5]: 18%
- Population Mitotic Cells (%) [5]: 73%
- Population Normal (%) [5]: 93%
- Population Pyknosed Nuclei (%) [5]: 12%
- Population Tubulin-Different-Phenotype (%) [5]: 17%
- Total Cell Count [5]: 475
- Population Apoptotic (%) [6]: 45%
- Population Fragmented Nuclei (%) [6]: 9%
- Population Healthy Nuclei (%) [6]: 80%
- Population Hoechst High Intensity Objects (%) [6]: 13%
- Population Mitochondria Different-Phenotype (%) [6]: 38%
- Population Mitotic Cells (%) [6]: 54%
- Population Normal (%) [6]: 86%
- Population Pyknosed Nuclei (%) [6]: 10%
- Population Tubulin-Different-Phenotype (%) [6]: 15%
- Total Cell Count [6]: 366
- Population Apoptotic (%) [7]: 21%
- Population Fragmented Nuclei (%) [7]: 9%
- Population Healthy Nuclei (%) [7]: 79%
- Population Hoechst High Intensity Objects (%) [7]: 5%
- Population Membrane Permeable-Phenotype (%) [7]: 0%
- Population Mitochondria Different-Phenotype (%) [7]: 25%
- Population Mitotic Cells (%) [7]: 78%
- Population Normal (%) [7]: 94%
- Population Pyknosed Nuclei (%) [7]: 11%
- Population Tubulin-Different-Phenotype (%) [7]: 12%
- Total Cell Count [7]: 632
- Population Apoptotic (%) [8]: 33%
- Population Fragmented Nuclei (%) [8]: 7%
- Population Healthy Nuclei (%) [8]: 85%
- Population Hoechst High Intensity Objects (%) [8]: 4%
- Population Mitochondria Different-Phenotype (%) [8]: 42%
- Population Mitotic Cells (%) [8]: 66%
- Population Normal (%) [8]: 95%
- Population Pyknosed Nuclei (%) [8]: 7%
- Population Tubulin-Different-Phenotype (%) [8]: 17%
- Total Cell Count [8]: 542
- Population Apoptotic (%) [9]: 21%
- Population Fragmented Nuclei (%) [9]: 14%
- Population Healthy Nuclei (%) [9]: 77%
- Population Hoechst High Intensity Objects (%) [9]: 2%
- Population Membrane Permeable-Phenotype (%) [9]: 2%
- Population Mitochondria Different-Phenotype (%) [9]: 11%
- Population Mitotic Cells (%) [9]: 78%
- Population Normal (%) [9]: 97%
- Population Pyknosed Nuclei (%) [9]: 7%
- Population Tubulin-Different-Phenotype (%) [9]: 9%
- Total Cell Count [9]: 918
- Population Apoptotic (%) [10]: 41%
- Population Fragmented Nuclei (%) [10]: 11%
- Population Healthy Nuclei (%) [10]: 81%
- Population Hoechst High Intensity Objects (%) [10]: 4%
- Population Membrane Permeable-Phenotype (%) [10]: 0%
- Population Mitochondria Different-Phenotype (%) [10]: 18%
- Population Mitotic Cells (%) [10]: 58%
- Population Normal (%) [10]: 95%
- Population Pyknosed Nuclei (%) [10]: 6%
- Population Tubulin-Different-Phenotype (%) [10]: 10%
- Total Cell Count [10]: 526
- Population Apoptotic (%) [11]: 17%
- Population Fragmented Nuclei (%) [11]: 15%
- Population Healthy Nuclei (%) [11]: 79%
- Population Hoechst High Intensity Objects (%) [11]: 0%
- Population Membrane Permeable-Phenotype (%) [11]: 1%
- Population Mitochondria Different-Phenotype (%) [11]: 13%
- Population Mitotic Cells (%) [11]: 82%
- Population Normal (%) [11]: 99%
- Population Pyknosed Nuclei (%) [11]: 5%
- Population Tubulin-Different-Phenotype (%) [11]: 6%
- Total Cell Count [11]: 1116
- Population Apoptotic (%) [12]: 25%
- Population Fragmented Nuclei (%) [12]: 16%
- Population Healthy Nuclei (%) [12]: 77%
- Population Hoechst High Intensity Objects (%) [12]: 2%
- Population Membrane Permeable-Phenotype (%) [12]: 0%
- Population Mitochondria Different-Phenotype (%) [12]: 16%
- Population Mitotic Cells (%) [12]: 74%
- Population Normal (%) [12]: 97%
- Population Tubulin-Different-Phenotype (%) [12]: 10%
- Total Cell Count [12]: 827
